In ChEMBL document CHEMBL1165853, “Hybrids of 3alpha-methoxyserrat-14-en-21beta-ol (PJ-1) and 3beta-methoxyserrat-14-en-21beta-ol (PJ-2) and various anti-oxidants as cancer chemopreventive agents” (Eur J Med Chem, 2010):
Active and inactive are the calls of the source. The calls are words filed in the database; no cut-off is given here.

Legend:
[1] = Inhibition of TPA-induced EBV-early antigen activation in human Raji cells assessed as EA activation after 48 hrs; format: cell-based, human gammaherpesvirus 4
Procedure, shortened: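 Raji cells (EBV genome-carrying, virus non-producer Burkitt's lymphoma line; RPMI-1640 with 10% FBS) were seeded at 1×10⁶/mL and held 48 h at 37 °C with n-butyric acid (4 mmol), TPA (32 pmol) and test agent at 1000, 500, 100 or 10 mol ratio/32 pmol TPA. EA-positive cells were scored by indirect immunofluorescence with NPC patient serum, counting ≥500 cells, in triplicate. Results are expressed relative to the butyrate+TPA control (100%), and IC50 is given as mol ratio/32 pmol TPA.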

[2] = Cytotoxicity against human Raji cells assessed as cell viability at 1000 molar ratio by trypan blue staining method; format: cell-based; conditions: read-out: Activity
Procedure, shortened: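 Viability was measured by trypan blue staining of Raji cells after the 48 h, 37 °C EBV-EA induction run (n-butyric acid 4 mmol plus TPA 32 pmol), with compound at 1000 mol ratio/32 pmol TPA.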

Mus musculus [3] = experiment: Inhibition of DMBA-induced/TPA-promoted carcinogenesis in ICR mouse assessed as reduction of mouse bearing papillomas at 85 nmol administered 1 hr before TPA treatment measured after 10 to 15 weeks; format: functional
Procedure, shortened: (§1)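 In the two-stage mouse skin carcinogenesis model, DMBA was the initiator and TPA the promoter, and test agent was given at 85 nmol alongside DMBA/TPA. Papilloma-bearing mice (%), papillomas per mouse, and tumor length and width were followed through week 20 against a DMBA/TPA-only group.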

Mus musculus [4] = experiment: Inhibition of DMBA-induced/TPA-promoted carcinogenesis in ICR mouse assessed as reduction of mouse bearing papillomas at 85 nmol administered 1 hr before TPA treatment measured after 20 weeks; format: functional; procedure, shortened: as §1
Mus musculus [5] = experiment: Inhibition of DMBA-induced/TPA-promoted carcinogenesis in ICR mouse assessed as reduction of mouse bearing papillomas number at 85 nmol administered 1 hr before TPA treatment measured after 20 weeks; format: functional; procedure, shortened: as §1
Mus musculus [6] = experiment: Inhibition of DMBA-induced/TPA-promoted carcinogenesis in ICR mouse assessed as reduction of mouse bearing papillomas length at 85 nmol administered 1 hr before TPA treatment measured after 20 weeks; format: functional; procedure, shortened: as §1
Mus musculus [7] = experiment: Inhibition of DMBA-induced/TPA-promoted carcinogenesis in ICR mouse assessed as reduction of mouse bearing papillomas width at 85 nmol administered 1 hr before TPA treatment measured after 20 weeks; format: functional; procedure, shortened: as §1
Mus musculus [8] = organism: Mus musculus; experiment: Toxicity in ICR mouse assessed as change in body weight; format: organism-based; conditions: in vivo
Mus musculus [9] = organism: Mus musculus; experiment: Toxicity in ICR mouse assessed as lesional damage; format: organism-based; conditions: in vivo
Mus musculus [10] = organism: Mus musculus; experiment: Toxicity in ICR mouse assessed as inflammation; format: organism-based; conditions: in vivo

Compound	IC50 [1] [molar ratio]	viability at 1000 molar ratio [2] [%]	other results
CO[C@H]1CC[C@@]2(C)[C@@H](CC[C@@]3(C)CC4=CC[C@H]5C(C)(C)[C@H](OC(=O)NS(=O)(=O)c6ccc(C)cc6)CC[C@]5(C)[C@H]4CC[C@@H]32)C1(C)C	461	60	
CO[C@H]1CC[C@@]2(C)[C@@H](CC[C@@]3(C)CC4=CC[C@H]5C(C)(C)[C@H](OC(=O)Nc6ccccc6Cl)CC[C@]5(C)[C@H]4CC[C@@H]32)C1(C)C	468	50	
COc1cc(/C=C/C(O)/C=C(O)/C=C/c2ccc(OC(=O)CCC(=O)O[C@@H]3CC[C@]4(C)[C@H]5CC[C@H]6[C@@](C)(CC[C@H]7C(C)(C)[C@@H](OC)CC[C@@]76C)CC5=CC[C@H]4C3(C)C)c(OC)c2)ccc1O (stereo partly drawn)	460	60	
CO[C@H]1CC[C@@]2(C)[C@@H](CC[C@@]3(C)CC4=CC[C@H]5C(C)(C)[C@H](OC(=S)Nc6ccccc6)CC[C@]5(C)[C@H]4CC[C@@H]32)C1(C)C	460	60	
COc1cc(/C=C/C(O)/C=C(O)/C=C/c2ccc(OC(=O)CCC(=O)O[C@@H]3CC[C@]4(C)[C@H]5CC[C@H]6[C@@](C)(CC[C@H]7C(C)(C)[C@H](OC)CC[C@@]76C)CC5=CC[C@H]4C3(C)C)c(OC)c2)ccc1O (stereo partly drawn)	393	60	
CO[C@@H]1CC[C@@]2(C)[C@@H](CC[C@@]3(C)CC4=CC[C@H]5C(C)(C)[C@H](OC(=O)CCC(=O)Oc6coc(CO)cc6=O)CC[C@]5(C)[C@H]4CC[C@@H]32)C1(C)C	370	70	
COc1cc(/C=C/C(O)=C/C(O)/C=C/c2ccc(OC(=O)CC(=O)O[C@@H]3CC[C@]4(C)[C@H]5CC[C@H]6[C@@](C)(CC[C@H]7C(C)(C)[C@H](OC)CC[C@@]76C)CC5=CC[C@H]4C3(C)C)c(OC)c2)ccc1OC(=O)CC(=O)O[C@@H]1CC[C@]2(C)[C@H]3CC[C@H]4[C@@](C)(CC[C@H]5C(C)(C)[C@H](OC)CC[C@@]54C)CC3=CC[C@H]2C1(C)C (stereo partly drawn)	335	60	
CO[C@H]1CC[C@@]2(C)[C@@H](CC[C@@]3(C)CC4=CC[C@H]5C(C)(C)[C@H](OC(=O)CCC(=O)Oc6ccc(-c7oc8cc(O)cc(O)c8c(=O)c7O)cc6O)CC[C@]5(C)[C@H]4CC[C@@H]32)C1(C)C	330	60	inhibition (INH) (Mus musculus [3]): 20%; inhibition (INH) (Mus musculus [4]): 86.6%; papillomas per mouse (Mus musculus [5]): 4.7 papillomas/mouse; Activity (Mus musculus [6]): 26 mm; Activity (Mus musculus [7]): 24 mm; Activity (Mus musculus [8]): Non-toxic; Activity (Mus musculus [9]): Non-toxic; Activity (Mus musculus [10]): Non-toxic
CO[C@@H]1CC[C@@]2(C)[C@@H](CC[C@@]3(C)CC4=CC[C@H]5C(C)(C)[C@H](OC(=O)CCC(=O)Oc6ccc(-c7oc8cc(O)cc(O)c8c(=O)c7O)cc6O)CC[C@]5(C)[C@H]4CC[C@@H]32)C1(C)C	350	60	inhibition (INH) (Mus musculus [3]): 26.6%; inhibition (INH) (Mus musculus [4]): 73.3%; inhibition (Mus musculus [5]): Active; Activity (Mus musculus [6]): 28 mm; Activity (Mus musculus [7]): 25 mm; Activity (Mus musculus [8]): Non-toxic; Activity (Mus musculus [9]): Non-toxic; Activity (Mus musculus [10]): Non-toxic
COc1cc(/C=C/C(O)=C/C(O)/C=C/c2ccc(OC(=O)CCC(=O)O[C@@H]3CC[C@]4(C)[C@H]5CC[C@H]6[C@@](C)(CC[C@H]7C(C)(C)[C@H](OC)CC[C@@]76C)CC5=CC[C@H]4C3(C)C)c(OC)c2)ccc1OC(=O)CCC(=O)O[C@@H]1CC[C@]2(C)[C@H]3CC[C@H]4[C@@](C)(CC[C@H]5C(C)(C)[C@H](OC)CC[C@@]54C)CC3=CC[C@H]2C1(C)C (stereo partly drawn)	462	60	
COc1cc(/C=C/C(=O)CC(O)/C=C/c2ccc(OC(=O)CC(=O)O[C@@H]3CC[C@]4(C)[C@H]5CC[C@H]6[C@@](C)(CC[C@H]7C(C)(C)[C@@H](OC)CC[C@@]76C)CC5=CC[C@H]4C3(C)C)c(OC)c2)ccc1OC(=O)CC(=O)O[C@@H]1CC[C@]2(C)[C@H]3CC[C@H]4[C@@](C)(CC[C@H]5C(C)(C)[C@@H](OC)CC[C@@]54C)CC3=CC[C@H]2C1(C)C (stereo partly drawn)	338	60	
COc1cc(/C=C/C(O)/C=C(O)/C=C/c2ccc(OC(=O)CC(=O)O[C@@H]3CC[C@]4(C)[C@H]5CC[C@H]6[C@@](C)(CC[C@H]7C(C)(C)[C@@H](OC)CC[C@@]76C)CC5=CC[C@H]4C3(C)C)c(OC)c2)ccc1O (stereo partly drawn)	358	60	
CO[C@H]1CC[C@@]2(C)[C@@H](CC[C@@]3(C)CC4=CC[C@H]5C(C)(C)[C@H](OC(=O)Nc6ccccc6)CC[C@]5(C)[C@H]4CC[C@@H]32)C1(C)C	459	60	
CO[C@H]1CC[C@@]2(C)[C@@H](CC[C@@]3(C)CC4=CC[C@H]5C(C)(C)[C@H](OC(N)=O)CC[C@]5(C)[C@H]4CC[C@@H]32)C1(C)C	470	60	
COc1cc(/C=C/C(O)=C/C(O)/C=C/c2ccc(OC(=O)CCC(=O)O[C@@H]3CC[C@]4(C)[C@H]5CC[C@H]6[C@@](C)(CC[C@H]7C(C)(C)[C@@H](OC)CC[C@@]76C)CC5=CC[C@H]4C3(C)C)c(OC)c2)ccc1OC(=O)CCC(=O)O[C@@H]1CC[C@]2(C)[C@H]3CC[C@H]4[C@@](C)(CC[C@H]5C(C)(C)[C@@H](OC)CC[C@@]54C)CC3=CC[C@H]2C1(C)C (stereo partly drawn)	395	60	
CC1(C)CC[C@]2(C(=O)O)CC[C@]3(C)C(=CC[C@@H]4[C@@]5(C)CC[C@H](O)C(C)(C)[C@@H]5CC[C@]43C)[C@@H]2C1 [OLEANOLIC_ACID]	449		
COc1cc(/C=C/C(O)/C=C(O)/C=C/c2ccc(OC(=O)CC(=O)O[C@@H]3CC[C@]4(C)[C@H]5CC[C@H]6[C@@](C)(CC[C@H]7C(C)(C)[C@H](OC)CC[C@@]76C)CC5=CC[C@H]4C3(C)C)c(OC)c2)ccc1O (stereo partly drawn)	354	60	
CO[C@H]1CC[C@@]2(C)[C@@H](CC[C@@]3(C)CC4=CC[C@H]5C(C)(C)[C@H](OC(=O)CCC(=O)Oc6coc(CO)cc6=O)CC[C@]5(C)[C@H]4CC[C@@H]32)C1(C)C	371	70	
CO[C@H]1CC[C@@]2(C)[C@@H](CC[C@@]3(C)CC4=CC[C@H]5C(C)(C)[C@H](OC(=O)CCl)CC[C@]5(C)[C@H]4CC[C@@H]32)C1(C)C	473	60	
